The values below come from ChEMBL document CHEMBL1144560, “Synthesis of benzofuran scaffold-based potential PTP-1B inhibitors” (Bioorg Med Chem, 2007).

Active and inactive are the calls of the source. The rule behind the calls is not given here.

Test [1] concerns the target T1, Tyrosine-protein phosphatase non-receptor type 1 (Homo sapiens) (UniProt P18031).
T1 sequence (whole entry): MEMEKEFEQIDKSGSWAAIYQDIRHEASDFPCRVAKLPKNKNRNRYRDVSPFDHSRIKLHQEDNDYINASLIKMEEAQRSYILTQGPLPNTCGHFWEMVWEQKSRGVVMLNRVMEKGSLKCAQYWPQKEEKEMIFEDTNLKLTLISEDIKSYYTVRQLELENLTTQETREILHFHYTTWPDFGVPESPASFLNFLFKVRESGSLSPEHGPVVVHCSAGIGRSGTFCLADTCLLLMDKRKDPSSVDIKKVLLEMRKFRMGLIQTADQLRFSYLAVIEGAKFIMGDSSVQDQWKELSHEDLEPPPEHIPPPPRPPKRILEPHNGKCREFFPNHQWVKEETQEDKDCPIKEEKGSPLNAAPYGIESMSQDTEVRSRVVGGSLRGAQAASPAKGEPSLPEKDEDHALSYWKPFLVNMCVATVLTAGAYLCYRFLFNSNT
Description: (§1) Inhibition of PTP1B at 100 uM. The essentials: (§2)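 Compound at 100 µM preincubated 10 min with PTP-1B, then 10 mM pNPP in 50 mM HEPES pH 7.0 with 1 mM DTT and 2 mM EDTA for 30 min at 37 °C. Stopped with 0.1 N NaOH. p-Nitrophenolate read at 410 nm (ε 1.78×10^4 M⁻¹cm⁻¹) to give residual activity. Mean of three independent experiments.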

In test [2] the target is T2, Tyrosine-protein phosphatase non-receptor type 1 (Homo sapiens, UniProt P18031).
T2 sequence (P18031 whole entry): T1 sequence (whole entry)
Description: Inhibition of PTP1B. An outline of the steps:
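No detergent present. Compounds at 10, 25, 50, 75 and 100 µM preincubated 10 min with PTP-1B, then 10 mM pNPP in 50 mM HEPES pH 7.0, 1 mM DTT, 2 mM EDTA, 30 min at 37 °C. NaOH stop. A410 converted to p-nitrophenolate (ε 1.78×10^4 M⁻¹cm⁻¹). IC50 and Ki derived.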

In test [3] the target is T2, Tyrosine-protein phosphatase non-receptor type 1. Description: Inhibition of PTP1B in presence of 0.01% Triton X-100. The essentials: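 0.01% Triton X-100 included during the 10-min preincubation of compound (10–100 µM) with PTP-1B. Then 10 mM pNPP in 50 mM HEPES pH 7.0, 1 mM DTT, 2 mM EDTA, 30 min at 37 °C, NaOH stop. Read at 410 nm (ε 1.78×10^4 M⁻¹cm⁻¹). IC50 and Ki derived.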

Test [4] concerns the target Tyrosine-protein phosphatase non-receptor type 1 (Homo sapiens) (UniProt P18031). The description is as §1. An outline of the steps:
as §2
This is another data set of the same source.

Regarding `CC(=O)c1cc2oc(-c3coc4cc(C(C)=O)c(O)cc34)cc2cc1O`, the inhibition (as a rule, the drop in the measured response relative to a control, in per cent) in test [1] came out at 36.2%. As for `CC(=O)c1c(O)ccc2cc(-c3coc4c(C(C)=O)c(O)ccc34)oc12`, in test [2], it took 75 µM to reach half-maximal inhibition (IC50) and the affinity, expressed as Ki, was 64 µM. Besides, in test [3], the IC50 (as a rule, the concentration that gives 50% inhibition) amounted to 56.3 µM; the Ki (usually the dissociation constant of the complex between target and ligand, obtained from inhibition or displacement) was 54 µM. Further, the inhibition in test [1] turned out to be 72%. On to `COc1ccc(-c2cc(=O)c3ccc4occc4c3o2)cc1`, for which the inhibition in test [1] was 22%. Still for that read-out and setting: to `COc1ccc(/C(O)=C/C(=O)c2cc3ccoc3cc2O)cc1` belongs 40.5%; to `COc1cc2occc2cc1C(=O)/C=C(\O)c1ccccc1`, 41.5%. In test [2], `CC(=O)c1ccc2oc(-c3coc4ccc(C(C)=O)c(O)c34)cc2c1O` had an IC50 of 87 µM and a Ki of 35 µM. In test [3], the IC50 was determined as 58.8 µM and the Ki turned out to be 27.5 µM. Moreover, the inhibition in test [1] was 67.4%.

`COc1c(C(=O)/C=C(\O)c2ccc(CO)c(CO)c2)ccc2occc12` had an inhibition in test [1] of 42.8%. Take `O=C(/C=C(\O)c1ccccc1)c1ccc2occc2c1O`: in test [1], the inhibition was 40.5%. Same read-out and setting: then `O=c1cc(-c2ccc(CO)c(CO)c2)oc2cc3occc3cc12`, with 8.1%.

For `O=c1cc(-c2ccccc2)oc2cc3occc3cc12`, in test [2], the midpoint of inhibition, the IC50, lay at 94 µM and the Ki stood at 57 µM. For the same molecule, in test [3], the IC50 is 61.3 µM and the Ki came to 45 µM. This molecule also showed an inhibition in test [1] of 67.5%. With `COc1cccc(-c2cc(=O)c3cc4ccoc4cc3o2)c1`, the result in test [1] was inactive. Turning to `COc1cccc(/C(O)=C/C(=O)c2cc3ccoc3cc2O)c1`, in test [1], the result was inactive. On to `CC(=O)c1cc2ccoc2cc1O`, for which the inhibition in test [1] was found to be 19%. In test [4], SODIUM ORTHOVANAD registered an inhibition of 56%. `O=c1cc(-c2ccccc2)oc2c1ccc1occc12`: the inhibition in test [1] was found to be 21%. For the molecule `COc1ccc(/C(O)=C/C(=O)c2ccc3occc3c2OC)cc1`, in test [1], the result was inactive. Molecule `O=C(/C=C(\O)c1ccc(CO)c(CO)c1)c1cc2ccoc2cc1O` had an inhibition in test [1] of 56.7%.

`COc1c(C(=O)/C=C(\O)c2ccccc2Cl)ccc2occc12`: the inhibition in test [1] amounted to 27%. With `COc1ccc(/C(O)=C/C(=O)c2cc3ccoc3cc2O)cc1OC`, in test [1], the inhibition was 32.4%. `CC(=O)c1cc2cc(-c3coc4cc(O)c(C(C)=O)cc34)oc2cc1O`: in test [2], the IC50 was found to be 80 µM and the affinity, expressed as Ki, was 37 µM. In addition, in test [3], the IC50 came out at 91.3 µM and the Ki was determined as 61 µM. In addition, the inhibition in test [1] turned out to be 74.9%. In test [1], `O=C(/C=C(\O)c1ccccc1)c1cc2ccoc2cc1O` registered an inhibition of 24.3%. For the molecule `COc1ccc(-c2cc(=O)c3cc4ccoc4cc3o2)cc1OC`, in test [1], the inhibition stood at 24.3%. In test [2], `COc1ccc(-c2cc(=O)c3cc4ccoc4cc3o2)cc1` displayed an IC50 of 72.5 µM and a Ki of 30 µM. Moreover, in test [3], the IC50 amounted to 68.8 µM and the Ki was 36 µM. Further, in test [1], the inhibition came out at 75.6%. In test [1], `CC(=O)c1ccc2occc2c1O` showed an inhibition of 21.6%. `COc1ccc(/C(O)=C/C(=O)c2ccc3occc3c2O)cc1`: the inhibition in test [1] was found to be 24.3%. Same read-out and setting: then `COc1ccc2cc(-c3coc4c(C(C)=O)c(OC)ccc34)oc2c1C(C)=O`, with 54.6%; and `COC(=O)c1ccc2oc(-c3coc4ccc(C(=O)OC)c(O)c34)cc2c1O`, with 55.5%.
